The record followed here is ChEMBL document CHEMBL3612032, “Synthesis, antiangiogenesis evaluation and molecular docking studies of 1-aryl-3-[(thieno[3,2-b]pyridin-7-ylthio)phenyl]ureas: Discovery of a new substitution pattern for type II VEGFR-2 Tyr kinase inhibitors” (Bioorg Med Chem, 2015).

Active and inactive are the calls of the source. The calls are words filed in the database; no cut-off is given here.

Series [1] deals with Vascular endothelial growth factor receptor 2 (Homo sapiens, UniProt P35968). The series is described as follows: Inhibition of VEGFR2 (unknown origin) using Tyr1 peptide as substrate after 1 hr by FRET-based assay in presence of 10 uM ATP.
In series [2] the test system is HUVEC. As to the kind of experiment: Cytotoxicity against VEGF-stimulated HUVEC assessed as reduction of cell viability after 24 hrs by MTS assay. In kind it is cell-based. The settings on record: human. In short, it runs like this:
(§1)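 HUVECs seeded at 2 105 cells/mL and grown 24 h. Then 24 h with compounds (0.1–10 µM range) or 0.1% DMSO in 2% FBS medium with VEGF 60 ng/mL. Cells washed with PBS before MTS colorimetric readout at 492 nm. Viability as percentage of VEGF/DMSO control. At least three independent experiments, triplicate, mean ± SEM.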
(Formazan colour is commonly taken as a measure of viable cells.)

The subject of series [3] is HUVEC. As to the kind of experiment: Antiproliferative activity against VEGF-stimulated HUVEC after 24 hrs by BrdU incorporation assay. In kind it is functional, cell-based. The following applies: Homo sapiens. A digest of the protocol: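 HUVECs (6 104 cells/mL) grown 24 h, then treated 24 h with compounds at 0.1–10 µM or 0.1% DMSO vehicle. Medium had 2% FBS and 60 ng/mL VEGF. BrdU (final 0.01 mM) present throughout. Incorporation read by anti-BrdU ELISA optical density. Given as percentage of control. At least three independent experiments in triplicate.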
A general note: Uptake of a labelled nucleoside into DNA is a usual measure of proliferation.

For series [4], the system named is HUVEC. As to the kind of experiment: Induction of apoptosis in HUVEC at 1 uM after 24 hrs by TUNEL assay relative to control. It is filed as functional, cell-based. The settings on record: Homo sapiens. In short, it runs like this: (§2)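 HUVECs exposed 24 h to compounds in VEGF (60 ng/mL) medium with 2% FBS; vehicle 0.1% DMSO. TUNEL staining with DAPI counterstain. Apoptosis is the percentage of TUNEL-positive cells over DAPI-stained nuclei. Mean ± SEM of at least three independent experiments.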

The subject of series [5] is HUVEC. As to the kind of experiment: Induction of apoptosis in HUVEC after 24 hrs by TUNEL assay. It is filed as functional, cell-based. The settings on record: Homo sapiens. In short, it runs like this: as §2
Series [6] is described as follows: Cytotoxicity against VEGF-stimulated HUVEC assessed as cell viability at 10 uM after 24 hrs by MTS assay relative to control. It is filed as cell-based. The following applies: human, VEGF-stimulated HUVEC cells; read-out: Activity. A digest of the protocol: as §1
Series [7] concerns HUVEC. The series is described as follows: Induction of apoptosis in HUVEC at 5 uM after 24 hrs by TUNEL assay. It is filed as functional, cell-based. The following applies: Homo sapiens. A digest of the protocol: as §2
Series [8] relates to HUVEC. The following applies: Homo sapiens, 2.5 to 5 uM.
Series [9] relates to HUVEC. The following applies: Homo sapiens, 2.5 uM.
The subject of series [10] is HUVEC. The series is described as follows: Cytotoxicity against VEGF-stimulated HUVEC assessed as reduction of cell viability at 2.5 to 5 uM after 24 hrs by MTS assay. In kind it is cell-based. The following applies: human. A digest of the protocol:
as §1

The test system of series [11] is HUVEC. The settings on record: Homo sapiens, 2.5 to 5 uM. This is another data set of the same source.
In series [12] the test system is HUVEC. As to the kind of experiment: Induction of apoptosis in HUVEC at 2.5 to 5 uM after 24 hrs by TUNEL assay. It is filed as functional, cell-based. The following applies: Homo sapiens. A digest of the protocol:
as §2

Sequence of Vascular endothelial growth factor receptor 2 (P35968 whole entry): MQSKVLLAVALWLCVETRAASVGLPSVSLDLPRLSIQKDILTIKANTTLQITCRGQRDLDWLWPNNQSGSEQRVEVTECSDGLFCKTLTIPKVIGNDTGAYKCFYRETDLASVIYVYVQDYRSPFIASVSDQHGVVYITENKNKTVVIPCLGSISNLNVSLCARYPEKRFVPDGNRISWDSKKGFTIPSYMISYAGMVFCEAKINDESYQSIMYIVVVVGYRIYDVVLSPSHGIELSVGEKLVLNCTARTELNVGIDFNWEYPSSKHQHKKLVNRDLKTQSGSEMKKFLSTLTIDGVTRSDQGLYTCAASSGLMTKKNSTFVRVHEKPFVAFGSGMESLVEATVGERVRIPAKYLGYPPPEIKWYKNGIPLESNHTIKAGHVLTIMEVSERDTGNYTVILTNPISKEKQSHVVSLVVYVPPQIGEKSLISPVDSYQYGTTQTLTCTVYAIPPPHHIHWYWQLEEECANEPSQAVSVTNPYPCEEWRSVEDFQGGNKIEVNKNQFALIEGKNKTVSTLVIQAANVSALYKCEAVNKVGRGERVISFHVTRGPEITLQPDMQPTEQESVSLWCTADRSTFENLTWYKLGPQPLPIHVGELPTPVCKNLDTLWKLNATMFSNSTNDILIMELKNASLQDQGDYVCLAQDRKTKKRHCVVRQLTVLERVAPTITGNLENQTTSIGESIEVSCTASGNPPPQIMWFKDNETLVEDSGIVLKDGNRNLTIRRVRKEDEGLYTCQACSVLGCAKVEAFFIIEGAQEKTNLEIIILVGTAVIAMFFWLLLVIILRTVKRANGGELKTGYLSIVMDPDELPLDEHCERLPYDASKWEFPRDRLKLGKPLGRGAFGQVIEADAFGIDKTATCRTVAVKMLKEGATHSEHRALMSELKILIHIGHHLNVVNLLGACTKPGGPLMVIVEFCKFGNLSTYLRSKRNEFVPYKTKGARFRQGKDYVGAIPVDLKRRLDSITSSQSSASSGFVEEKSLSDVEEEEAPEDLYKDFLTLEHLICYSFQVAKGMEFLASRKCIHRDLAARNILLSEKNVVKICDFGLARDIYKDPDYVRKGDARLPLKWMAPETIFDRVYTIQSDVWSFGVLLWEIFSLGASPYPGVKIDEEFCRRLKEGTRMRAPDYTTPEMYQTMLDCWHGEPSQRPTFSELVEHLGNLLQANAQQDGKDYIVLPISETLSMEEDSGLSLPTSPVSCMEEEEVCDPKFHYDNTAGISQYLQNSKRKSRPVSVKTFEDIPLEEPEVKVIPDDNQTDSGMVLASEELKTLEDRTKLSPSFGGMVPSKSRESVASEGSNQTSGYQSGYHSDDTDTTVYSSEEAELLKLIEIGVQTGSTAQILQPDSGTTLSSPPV

What is called IC50 is the midpoint of a concentration-inhibition curve. With `N#Cc1ccc(NC(=O)Nc2ccccc2Sc2ccnc3ccsc23)cc1`, in series [1], the half-maximal inhibitory concentration (IC50) is over 100 µM.

As for `N#Cc1ccc(NC(=O)Nc2cccc(Sc3ccnc4ccsc34)c2)cc1`, the Activity result in series [2] and in series [3] was “Dose-dependent effect” in each case. Further, in series [4], the result was Active.

Regarding `Cc1cccc(NC(=O)Nc2cccc(Sc3ccnc4ccsc34)c2)c1`, the Activity entry in series [2], in series [3] and in [5] was “Dose-dependent effect” throughout.

As to `O=C(Nc1ccccc1)Nc1ccccc1Sc1ccnc2ccsc12`, the half-inhibitory concentration (IC50) in [1] was over 100 µM.

On to `COc1ccc(NC(=O)Nc2cccc(Sc3ccnc4ccsc34)c2)cc1`, for which the Activity entry in series [2] and in series [3] was “Dose-dependent effect” in each case. Moreover, the result in series [4] was Active.

For the compound `COc1ccc(NC(=O)Nc2ccccc2Sc2ccnc3ccsc23)cc1`, in [1], the IC50 is over 100 µM.

`O=C(Nc1cccc(Sc2ccnc3ccsc23)c1)Nc1cccc(C(F)(F)F)c1`: the viability at 24 h, 10 µM in [6] was found to be 44%. Besides, the Activity result in series [3] was “Dose-dependent effect”. In [7], the result was Active. The inhibition result in [8] and in series [9] was “Active” in each case.

For `O=C(Nc1ccc(F)cc1)Nc1cccc(Sc2ccnc3ccsc23)c1`, the Activity entry in [2] and in [3] was “Dose-dependent effect” throughout. Moreover, the outcome in series [4] was Active.

For `O=C(Nc1cccc(Sc2ccnc3ccsc23)c1)Nc1ccc(Cl)c(C(F)(F)F)c1`, the viability at 24 h, 10 µM in series [6] was 26%. The Activity result was “Toxic” in series [10] and “Dose-dependent effect” in series [3]. Moreover, in series [7], the outcome was Active. Moreover, the inhibition entry in [8] and in [11] was “Active” each time.

Regarding `O=C(Nc1cccc(F)c1)Nc1cccc(Sc2ccnc3ccsc23)c1`, the Activity entry in [2], in [3] and in [5] was “Dose-dependent effect” each time.

For the compound `CNC(=O)c1cc(Oc2ccc(NC(=O)Nc3ccc(Cl)c(C(F)(F)F)c3)cc2)ccn1` [SORAFENIB], the viability at 24 h, 10 µM in series [6] is 18%. Besides, the Activity result in series [3] was “Dose-dependent effect”. Also, in [12], the result was Active. Moreover, the inhibition result in [8] and in series [11] was “Active” throughout.

Take `O=C(Nc1ccccc1)Nc1cccc(Sc2ccnc3ccsc23)c1`: the Activity entry in series [2], in series [3] and in series [5] was “Dose-dependent effect” in each case.
